Measured values collected from several papers.
Each line is one published result; the experiments were not run side by side.
Matrix: plasma
Route: intravenous

CCOC(=O)[C@@]12C[C@@H]1[C@@H](n1ccc3c(NC)nc(C#Cc4ccc(Cl)s4)nc31)[C@H](O)[C@@H]2O — Vd (male Sprague-Dawley rat; 0.5 mg/kg): 33.8 L/kg
CCCC[C@@H]1NC(=O)[C@H](Cc2ccc(O)cc2)NC(=O)[C@@H]2CCCN2C(=O)[C@H](CC(=O)O)NC(=O)[C@H](C)NC(=O)[C@H](Cc2ccccc2)NC(=O)[C@@H]2CSCCC(=O)N3CN(CN(C3)C(=O)CCSC[C@@H](C(=O)N[C@@H](C)C(N)=O)NC1=O)C(=O)CCSC[C@H](NC(C)=O)C(=O)N[C@@H](CC(C)(C)C)C(=O)N1CCC[C@H]1C(=O)N[C@@H](CCC(=O)O)C(=O)N[C@H](CCCCNC(=O)CCc1cn(CCOCCOCCOCCOCCOCCC(=O)N[C@H]3CSCCC(=O)N4CN5CN(C4)C(=O)CCSC[C@H](NC(=O)[C@@H](CC(=O)O)NC(=O)[C@H](Cc4cccc6ccccc46)NC(=O)[C@@H]4CCCN4C3=O)C(=O)N[C@@H](CCSC)C(=O)N[C@@H](CCCCNC(=N)N)C(=O)N[C@@H](CC(=O)O)C(=O)N[C@@H](Cc3c[nH]c4ccccc34)C(=O)N[C@@H](CO)C(=O)N[C@@H]([C@@H](C)O)C(=O)N3CCC[C@H]3C(=O)N3C[C@H](O)C[C@H]3C(=O)N[C@@H](Cc3c[nH]c4ccccc34)C(=O)N[C@H](C(N)=O)CSCCC5=O)nn1)C(=O)N1CCC[C@H]1C(=O)N[C@@H](Cc1ccc(O)cc1)C(=O)N2 — Vd (rat; 2 mg/kg): 1 L/kg
Oc1c(Br)cc(Cl)c2cccnc12 — Vd (Sprague-Dawley rat; 2 mg/kg): 21.3 L/kg
Cc1noc(-c2cc3cc(-c4nc(C(=O)NCc5ccncc5)[nH]c4C)ccc3[nH]2)n1 — Vd (Sprague-Dawley rat; 1 mg/kg): 1.5 L/kg
C[C@]12CC[C@H](n3ccnc3)CC1=CC[C@@H]1[C@@H]2CC[C@]2(C)C(n3cnc4ccccc43)=CC[C@@H]12 — Vd (Sprague-Dawley rat; 1 mg/kg): ~6 L/kg
CCCCCCCCCCCCCCCc1ccc(CP(=O)(O)O)cc1 — Vd (male Sprague-Dawley rat; 5.8 mg/kg): 3.9 L/kg
CCc1cc(OC)c2nccc(N3CCc4c(cc(Cn5ccnc5)cc4-c4cn(C)nc4C(F)(F)F)C3=O)c2c1 — Vd (male Sprague-Dawley rat; 3 mg/kg): 3.1 L/kg
Oc1cc(O)cc(-c2cc3ccc(O)cc3o2)c1 — Vd (male rat; 5 mg/kg): 0.393 L/kg
COc1cc(F)ccc1-c1ncnc(Nc2cccc(C[S@](C)(=N)=O)c2)n1 — Vd (male Wistar rat): 1 L/kg
Cc1nc(Nc2ncc(C(=O)Nc3c(C)cccc3Cl)s2)cc(N2CCN(CCO)CC2)n1 — Vd (female Sprague-Dawley rat; 5 mg/kg): 4.6 L
COc1ccc2c(Cc3ccccc3F)c3[n+](cc2c1OC)CCc1cc2c(cc1-3)OCO2.[Br-] — Vd (rat; 5 mg/kg): 71.8 L/kg
CCCC[C@@H]1NC(=O)[C@H](Cc2ccc(O)cc2)NC(=O)[C@@H]2CCCN2C(=O)[C@H](CC(=O)O)NC(=O)[C@H](C)NC(=O)[C@H](Cc2ccccc2)NC(=O)[C@@H]2CSCCC(=O)N3CN(CN(C3)C(=O)CCSC[C@@H](C(=O)N[C@@H](CNC(=O)CCOCCOCCOCCOCCOCCOCCOCCOCCOCCOCCOCCOCCn3cc(CCC(=O)NCCC(=O)N(C)CC(=O)N(C)CC(=O)N(C)CC(=O)N(C)CC(=O)N(C)CC(=O)N(C)CC(=O)N(C)CC(=O)N(C)CC(=O)N(C)CC(=O)N(C)CC(=O)N[C@H]4CSCCC(=O)N5CN6CN(C5)C(=O)CCSC[C@H](NC(=O)[C@@H](CC(=O)O)NC(=O)[C@H](Cc5cccc7ccccc57)NC(=O)[C@@H]5CCCN5C4=O)C(=O)N[C@@H](CCSC)C(=O)N[C@@H](CCCCNC(=N)N)C(=O)N[C@@H](CC(=O)O)C(=O)N[C@@H](Cc4c[nH]c5ccccc45)C(=O)N[C@@H](CO)C(=O)N[C@@H]([C@@H](C)O)C(=O)N4CCC[C@H]4C(=O)N4C[C@H](O)C[C@H]4C(=O)N[C@@H](Cc4c[nH]c5ccccc45)C(=O)N[C@H](C(N)=O)CSCCC6=O)nn3)C(N)=O)NC1=O)C(=O)CCSC[C@H](NC(C)=O)C(=O)N[C@@H](CC(C)(C)C)C(=O)N1CCC[C@H]1C(=O)N[C@@H](CCC(=O)O)C(=O)N[C@H](C)C(=O)N1CCC[C@H]1C(=O)N[C@@H](Cc1ccc(O)cc1)C(=O)N2 — Vd (rat; 2 mg/kg): 0.46 L/kg
